Source: ChEMBL document CHEMBL5705905, “Pharmacological targeting of kinases MST1 and MST2 augments tissue repair and regeneration” (Sci Transl Med, 2016)
Activity calls are given as the source filed them. No cut-off for these calls is given here.

Tests used:
[1] = biological target: Tyrosine-protein kinase ZAP-70 (Homo sapiens) (UniProt P43403); experiment: Inhibition of ZAP70 (unknown origin) assessed as remaining activity at 1 uM by Kinome scan method relative to control
[2] = Acute toxicity in wild-type mouse assessed as CK19-positive cells at 1 mg/kg,ip administrated daily for 2 months and after 2 weeks drug withdrawal by H and E staining based immunohistochemical analysis; format: organism-based; details: in vivo, 1460 h
Summary of the method: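 Wild-type mice dosed 1 mg/kg i.p. daily for 2 months (vehicle 0.1% citric acid aqueous solution with 20% Kolliphor HS 15), or dosed and then withdrawn 2 weeks. Liver sections given H&E and IHC for CK19 and BrdU; positive cells counted, n = 3; means ± SD, Student's t test.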

[3] = system: HepG2; experiment: Inhibition of Flag-tagged MST1 D109A mutant (unknown origin) in human HepG2 cells assessed as MOB1 phosphorylation level at 3 uM by immunoblot analysis; format: cell-based
[4] = system: Mast/stem cell growth factor receptor Kit (Homo sapiens), P10721 [V559D]; experiment: Inhibition of KIT V559D mutant (unknown origin) assessed as remaining activity at 1 uM by Kinome scan method relative to control
[5] = biological target: Tyrosine-protein kinase ABL1 (Homo sapiens, UniProt P00519, Q252H); experiment: Binding affinity to phosphorylated ABL1 Q252H mutant (unknown origin) assessed as dissociation constant
[6] = biological target: T1, Serine/threonine-protein kinase 4 (Homo sapiens, UniProt Q13043); experiment: Inhibition of recombinant His-tagged full-length MST1 (unknown origin) expressing in Escherichia coli assessed as MOB1a phosphorylation level incubated for 30 min in the presence of 10 uM ATP by immunoblot analysis
T1 sequence (Q13043 whole entry): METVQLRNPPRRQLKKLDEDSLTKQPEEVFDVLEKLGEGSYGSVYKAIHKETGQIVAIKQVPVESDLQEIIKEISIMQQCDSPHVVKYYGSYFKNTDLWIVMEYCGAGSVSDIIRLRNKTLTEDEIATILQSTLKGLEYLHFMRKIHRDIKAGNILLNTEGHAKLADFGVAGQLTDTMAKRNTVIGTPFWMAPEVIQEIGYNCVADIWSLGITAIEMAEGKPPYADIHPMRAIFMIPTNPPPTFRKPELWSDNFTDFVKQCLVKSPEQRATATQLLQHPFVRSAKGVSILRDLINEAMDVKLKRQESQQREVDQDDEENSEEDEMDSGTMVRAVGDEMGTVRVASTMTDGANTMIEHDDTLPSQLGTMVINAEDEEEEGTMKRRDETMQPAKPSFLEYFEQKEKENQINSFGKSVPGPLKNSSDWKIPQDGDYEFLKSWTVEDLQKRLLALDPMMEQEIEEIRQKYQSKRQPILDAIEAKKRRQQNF

[7] = biological target: Calcium-dependent protein kinase 1 (Plasmodium falciparum) (UniProt P62344); experiment: Inhibition of Plasmodium falciparum CDPK1 assessed as remaining activity at 1 uM by Kinome scan method relative to control
[8] = biological target: Tyrosine-protein kinase Tec (Homo sapiens) (UniProt P42680); experiment: Inhibition of TEC (unknown origin) assessed as remaining activity at 1 uM by Kinome scan method relative to control
[9] = biological target: Mitogen-activated protein kinase kinase kinase 13 (Homo sapiens) (UniProt O43283); experiment: Inhibition of LZK (unknown origin) assessed as remaining activity at 1 uM by Kinome scan method relative to control
[10] = biological target: Serine/threonine-protein kinase ULK2 (Homo sapiens, UniProt Q8IYT8); experiment: Inhibition of ULK2 (unknown origin) in presence of ATP by enzymatic assay
[11] = biological target: Tyrosine-protein kinase Fyn (Homo sapiens) (UniProt P06241); experiment: Inhibition of FYN (unknown origin) assessed as remaining activity at 1 uM by Kinome scan method relative to control
[12] = biological target: Phosphorylase b kinase gamma catalytic chain, liver/testis isoform (Homo sapiens) (UniProt P15735); experiment: Inhibition of PHKG2 (unknown origin) assessed as remaining activity at 1 uM by Kinome scan method relative to control
[13] = biological target: Ephrin type-A receptor 7 (Homo sapiens) (UniProt Q15375); experiment: Inhibition of EPHA7 (unknown origin) assessed as remaining activity at 1 uM by Kinome scan method relative to control
[14] = biological target: Serine/threonine-protein kinase D1 (Homo sapiens) (UniProt Q15139); experiment: Inhibition of PRKD1 (unknown origin) assessed as remaining activity at 1 uM by Kinome scan method relative to control
[15] = biological target: Activin receptor type-1 (Homo sapiens) (UniProt Q04771); experiment: Inhibition of ACVR1 (unknown origin) assessed as remaining activity at 1 uM by Kinome scan method relative to control
Summary of the method: (§1)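 Active-site-dependent competition-binding (KINOMEscan) panel of 468 kinases, test compound at 1 μM (from a 10 mM DMSO stock). Read-out is ctrl% = (test signal − positive control signal)/(negative control signal − positive control signal) × 100. DMSO is the negative control (100%) and a control compound is the positive control (0%). Lower ctrl% means tighter binding.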

[16] = system: Mus musculus; experiment: In vivo inhibition of MST1/2 in wild-type Mst1fl/fl Mst2fl/fl mouse assessed as high in CTGF mRNA level at 1 mg/kg, ip administrated daily for 7 days by RT-PCR analysis; format: functional, organism-based; details: Liver, time 7.0 day
[17] = biological target: Serine/threonine-protein kinase 32B (Homo sapiens) (UniProt Q9NY57); experiment: Inhibition of YANK2 (unknown origin) assessed as remaining activity at 1 uM by Kinome scan method relative to control
[18] = biological target: Dual specificity tyrosine-phosphorylation-regulated kinase 2 (Homo sapiens) (UniProt Q92630); experiment: Inhibition of DYRK2 (unknown origin) assessed as remaining activity at 1 uM by Kinome scan method relative to control
[19] = system: HepG2; experiment: Induction of apoptosis in human HepG2 cells assessed as necrosis cells at 3 uM by annexinV staining (Rvb =0.04 %); format: functional
[20] = biological target: Mitogen-activated protein kinase kinase kinase 3 (Homo sapiens, UniProt Q99759); experiment: Inhibition of MAP3K3 (unknown origin) in presence of ATP by enzymatic assay
[21] = biological target: Homeodomain-interacting protein kinase 3 (Homo sapiens) (UniProt Q9H422); experiment: Inhibition of HIPK3 (unknown origin) assessed as remaining activity at 1 uM by Kinome scan method relative to control
[22] = biological target: Bone morphogenetic protein receptor type-1A (Homo sapiens) (UniProt P36894); experiment: Inhibition of BMPR1A (unknown origin) assessed as remaining activity at 1 uM by Kinome scan method relative to control; summary of the method: as §1
[23] = biological target: Ephrin type-B receptor 1 (Homo sapiens) (UniProt P54762); experiment: Inhibition of EPHB1 (unknown origin) assessed as remaining activity at 1 uM by Kinome scan method relative to control
Sequence of Ephrin type-B receptor 1 (Homo sapiens) (P54762 whole entry): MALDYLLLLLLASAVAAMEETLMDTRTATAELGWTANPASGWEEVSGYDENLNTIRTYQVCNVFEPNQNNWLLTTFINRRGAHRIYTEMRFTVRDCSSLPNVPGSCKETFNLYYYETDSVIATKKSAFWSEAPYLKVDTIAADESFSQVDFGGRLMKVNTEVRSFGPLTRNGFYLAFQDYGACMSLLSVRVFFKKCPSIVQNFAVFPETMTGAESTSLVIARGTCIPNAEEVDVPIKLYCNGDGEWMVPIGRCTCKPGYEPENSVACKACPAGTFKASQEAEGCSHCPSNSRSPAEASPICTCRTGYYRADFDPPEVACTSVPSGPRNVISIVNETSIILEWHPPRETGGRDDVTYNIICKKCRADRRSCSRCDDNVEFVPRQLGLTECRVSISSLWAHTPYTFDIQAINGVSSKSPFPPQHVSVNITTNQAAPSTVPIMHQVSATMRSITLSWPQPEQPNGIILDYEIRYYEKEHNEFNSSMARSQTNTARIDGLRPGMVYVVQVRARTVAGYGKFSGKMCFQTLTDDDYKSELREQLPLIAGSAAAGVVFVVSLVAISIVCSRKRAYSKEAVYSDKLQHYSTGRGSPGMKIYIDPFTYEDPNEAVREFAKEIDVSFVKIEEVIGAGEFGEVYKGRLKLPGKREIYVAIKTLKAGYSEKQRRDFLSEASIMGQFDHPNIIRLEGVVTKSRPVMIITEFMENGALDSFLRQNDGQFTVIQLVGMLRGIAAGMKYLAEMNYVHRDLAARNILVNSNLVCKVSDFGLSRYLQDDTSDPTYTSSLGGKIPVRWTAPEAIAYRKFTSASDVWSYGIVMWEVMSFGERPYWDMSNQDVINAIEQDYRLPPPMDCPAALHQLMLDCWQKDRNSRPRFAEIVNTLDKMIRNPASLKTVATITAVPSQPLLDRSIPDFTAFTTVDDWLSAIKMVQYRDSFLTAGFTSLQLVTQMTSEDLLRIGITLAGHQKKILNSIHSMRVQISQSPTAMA

Sequence of Mast/stem cell growth factor receptor Kit (Homo sapiens), P10721 [V559D] (P10721 whole entry V559D): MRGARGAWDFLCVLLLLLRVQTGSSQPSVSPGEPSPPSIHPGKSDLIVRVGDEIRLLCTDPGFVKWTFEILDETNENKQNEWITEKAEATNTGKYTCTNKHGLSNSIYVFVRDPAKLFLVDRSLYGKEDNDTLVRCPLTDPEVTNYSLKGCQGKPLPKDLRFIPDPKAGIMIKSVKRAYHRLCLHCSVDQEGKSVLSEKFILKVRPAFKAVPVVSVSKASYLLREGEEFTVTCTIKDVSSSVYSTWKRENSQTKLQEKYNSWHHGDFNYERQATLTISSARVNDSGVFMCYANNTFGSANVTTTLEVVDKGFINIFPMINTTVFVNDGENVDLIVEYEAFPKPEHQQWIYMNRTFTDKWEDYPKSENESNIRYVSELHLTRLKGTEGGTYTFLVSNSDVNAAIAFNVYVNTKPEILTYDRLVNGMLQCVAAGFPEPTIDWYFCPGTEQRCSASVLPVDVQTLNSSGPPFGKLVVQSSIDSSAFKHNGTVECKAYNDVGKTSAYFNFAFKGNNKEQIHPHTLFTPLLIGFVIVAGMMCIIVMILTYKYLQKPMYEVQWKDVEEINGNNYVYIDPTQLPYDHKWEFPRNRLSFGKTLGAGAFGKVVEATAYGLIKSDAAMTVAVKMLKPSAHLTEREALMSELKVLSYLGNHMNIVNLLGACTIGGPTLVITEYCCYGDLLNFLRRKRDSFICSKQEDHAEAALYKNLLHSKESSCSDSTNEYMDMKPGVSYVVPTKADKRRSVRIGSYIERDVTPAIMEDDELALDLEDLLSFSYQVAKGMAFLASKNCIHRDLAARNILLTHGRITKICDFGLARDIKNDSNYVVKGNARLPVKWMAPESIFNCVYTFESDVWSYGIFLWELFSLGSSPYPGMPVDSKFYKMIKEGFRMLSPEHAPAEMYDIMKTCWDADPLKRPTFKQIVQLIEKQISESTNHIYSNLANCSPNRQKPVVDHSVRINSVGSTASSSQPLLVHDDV
Sequence of Serine/threonine-protein kinase D1 (Homo sapiens) (Q15139 whole entry): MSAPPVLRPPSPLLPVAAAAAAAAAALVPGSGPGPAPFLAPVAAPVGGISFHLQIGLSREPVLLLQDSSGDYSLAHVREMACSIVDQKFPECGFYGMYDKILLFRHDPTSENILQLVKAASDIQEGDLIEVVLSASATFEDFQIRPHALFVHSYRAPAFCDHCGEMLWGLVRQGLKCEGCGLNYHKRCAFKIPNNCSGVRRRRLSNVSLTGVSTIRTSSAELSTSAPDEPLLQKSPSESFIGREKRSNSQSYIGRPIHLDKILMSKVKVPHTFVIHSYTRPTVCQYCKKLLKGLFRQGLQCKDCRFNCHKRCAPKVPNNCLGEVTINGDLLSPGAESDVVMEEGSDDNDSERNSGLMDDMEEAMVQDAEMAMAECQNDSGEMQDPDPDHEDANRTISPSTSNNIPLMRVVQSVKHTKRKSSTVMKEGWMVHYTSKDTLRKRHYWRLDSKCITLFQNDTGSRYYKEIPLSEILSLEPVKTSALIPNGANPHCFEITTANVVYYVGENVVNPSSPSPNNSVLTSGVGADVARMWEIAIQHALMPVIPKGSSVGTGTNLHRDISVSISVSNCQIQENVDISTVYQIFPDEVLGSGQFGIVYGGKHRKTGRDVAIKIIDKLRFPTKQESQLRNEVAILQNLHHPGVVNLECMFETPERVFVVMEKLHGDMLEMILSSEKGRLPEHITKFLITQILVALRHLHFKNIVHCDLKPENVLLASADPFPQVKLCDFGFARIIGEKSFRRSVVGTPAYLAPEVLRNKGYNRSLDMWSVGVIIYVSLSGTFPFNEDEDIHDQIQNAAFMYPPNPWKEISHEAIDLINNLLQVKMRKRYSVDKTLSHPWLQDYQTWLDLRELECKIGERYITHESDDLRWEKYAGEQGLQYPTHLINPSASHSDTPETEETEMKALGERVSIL
Sequence of Serine/threonine-protein kinase ULK2 (Q8IYT8 whole entry): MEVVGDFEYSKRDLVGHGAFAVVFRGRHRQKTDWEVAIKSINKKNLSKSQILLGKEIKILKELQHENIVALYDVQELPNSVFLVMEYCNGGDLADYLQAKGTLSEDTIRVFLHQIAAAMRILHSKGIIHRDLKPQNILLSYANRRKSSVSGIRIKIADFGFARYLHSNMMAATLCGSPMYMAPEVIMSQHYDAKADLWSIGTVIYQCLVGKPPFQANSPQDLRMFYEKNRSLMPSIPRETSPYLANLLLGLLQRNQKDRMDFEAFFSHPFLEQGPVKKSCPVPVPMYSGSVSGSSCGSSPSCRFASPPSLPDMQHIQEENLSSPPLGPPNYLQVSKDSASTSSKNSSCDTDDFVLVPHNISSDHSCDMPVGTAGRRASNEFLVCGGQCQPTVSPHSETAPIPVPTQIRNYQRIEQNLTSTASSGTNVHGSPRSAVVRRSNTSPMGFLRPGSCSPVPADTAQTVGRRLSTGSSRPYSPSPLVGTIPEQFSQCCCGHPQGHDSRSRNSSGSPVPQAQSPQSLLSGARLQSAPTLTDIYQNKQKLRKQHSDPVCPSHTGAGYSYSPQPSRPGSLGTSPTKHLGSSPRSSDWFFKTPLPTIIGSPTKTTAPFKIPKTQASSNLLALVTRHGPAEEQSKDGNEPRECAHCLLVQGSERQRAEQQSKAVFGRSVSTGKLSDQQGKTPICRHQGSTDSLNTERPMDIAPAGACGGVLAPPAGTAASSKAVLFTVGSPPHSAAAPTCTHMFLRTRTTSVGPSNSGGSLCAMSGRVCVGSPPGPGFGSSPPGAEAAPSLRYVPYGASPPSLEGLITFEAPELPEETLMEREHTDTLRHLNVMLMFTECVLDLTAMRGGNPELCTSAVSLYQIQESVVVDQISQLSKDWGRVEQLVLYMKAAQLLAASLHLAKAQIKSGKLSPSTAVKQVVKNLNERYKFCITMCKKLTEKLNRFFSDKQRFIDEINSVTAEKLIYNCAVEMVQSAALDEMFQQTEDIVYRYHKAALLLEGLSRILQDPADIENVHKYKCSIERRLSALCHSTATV
Sequence of Serine/threonine-protein kinase 32B (Homo sapiens) (Q9NY57 whole entry): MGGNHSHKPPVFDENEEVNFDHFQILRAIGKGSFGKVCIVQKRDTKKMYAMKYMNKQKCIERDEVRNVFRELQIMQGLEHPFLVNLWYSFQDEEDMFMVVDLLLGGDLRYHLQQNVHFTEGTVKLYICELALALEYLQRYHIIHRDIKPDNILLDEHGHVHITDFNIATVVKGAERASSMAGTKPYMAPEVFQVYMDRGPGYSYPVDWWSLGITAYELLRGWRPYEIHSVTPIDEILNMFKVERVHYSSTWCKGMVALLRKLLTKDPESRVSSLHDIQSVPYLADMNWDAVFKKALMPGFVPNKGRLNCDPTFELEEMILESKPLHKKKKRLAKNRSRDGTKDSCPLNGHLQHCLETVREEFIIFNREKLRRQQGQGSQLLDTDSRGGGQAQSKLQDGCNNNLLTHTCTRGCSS
Sequence of Tyrosine-protein kinase ZAP-70 (Homo sapiens) (P43403 whole entry): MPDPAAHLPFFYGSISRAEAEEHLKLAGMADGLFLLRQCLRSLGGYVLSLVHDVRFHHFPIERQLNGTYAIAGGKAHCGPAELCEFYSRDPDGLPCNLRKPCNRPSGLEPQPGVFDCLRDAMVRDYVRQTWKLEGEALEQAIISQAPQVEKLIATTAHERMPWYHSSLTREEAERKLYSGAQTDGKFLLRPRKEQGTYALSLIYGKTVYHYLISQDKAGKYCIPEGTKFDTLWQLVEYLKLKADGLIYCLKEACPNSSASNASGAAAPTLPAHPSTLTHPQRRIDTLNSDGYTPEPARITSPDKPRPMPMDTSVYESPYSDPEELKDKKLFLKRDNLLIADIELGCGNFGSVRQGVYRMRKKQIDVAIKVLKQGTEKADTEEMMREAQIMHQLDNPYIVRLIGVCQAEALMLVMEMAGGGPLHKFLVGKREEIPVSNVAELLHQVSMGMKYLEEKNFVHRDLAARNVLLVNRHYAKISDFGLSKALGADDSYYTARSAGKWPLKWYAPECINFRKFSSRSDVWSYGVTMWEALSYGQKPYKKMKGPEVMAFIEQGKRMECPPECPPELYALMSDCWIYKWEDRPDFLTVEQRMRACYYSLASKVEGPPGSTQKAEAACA

SMILES: CN1C(=O)c2sccc2N(C)c2nc(Nc3ccc(S(N)(=O)=O)cc3)ncc21
- Activity [1]: 90%
- Activity [2]: Non-Toxic
- inhibition [3]: Active
- Activity [4]: 97%
- Kd [5]: 24 nM
- IC50 [6]: 164 nM
- Activity [7]: 100%
- Activity [8]: 100%
- Activity [9]: 86%
- IC50 [10]: 41.5 nM
- Activity [11]: 100%
- Activity [12]: 100%
- Activity [13]: 98%
- Activity [14]: 98%
- Activity [15]: 91%
- inhibition [16]: Active
- Activity [17]: 100%
- Activity [18]: 84%
- Activity [19]: 0.05%
- IC50 [20]: 38.4 nM
- Activity [21]: 100%
- Activity [22]: 70%
- Activity [23]: 100%
